Test: Displacement of [125I]TZDM from amyloid beta (1 to 40) aggregates after 2 hrs by gamma counting
In short: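 Competition binding against [125I]TZDM as radiolabeled standard, using Aβ1–40 aggregates; run in triplicate, results as mean ± SD.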

Ki: 15.9 nM
Structure (SMILES): O=C(/C=C/c1ccccc1)n1ccc2ccccc21
